ChEMBL document CHEMBL1157289, “Antiparasitic activity of some xanthones and biflavonoids from the root bark of Garcinia livingstonei” (J Nat Prod, 2006)

Legend:
[1] = tested on: Trypanosoma brucei brucei; test: Antitrypanosomal activity against Trypanosoma brucei brucei; assay type: functional, organism-based
Trypanosoma cruzi [2] = test: Antitrypanosomal activity against Trypanosoma cruzi in mouse peritoneal macrophages; assay type: functional, organism-based
Summary of the method: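 Primary mouse peritoneal macrophages, 30 000/well, infected after 24 h with about 10 000 trypomastigotes alongside 4-fold drug dilutions. 7 days at 37 °C, 5% CO2.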

MRC5 = test: Cytotoxicity against human MRC5 cells by alamar-blue assay; assay type: cell-based
Summary of the method: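 Cells seeded at 5000/well, washed after 24 h, then given 4-fold dilutions in RPMI + 5% FCS, final DMSO below 0.5%. 7 days at 37 °C, 5% CO2, untreated controls included.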

Plasmodium falciparum = test: Antiplasmodial activity against chloroquine-sensitive Plasmodium falciparum Ghana by LDH reporter assay; assay type: functional, organism-based
Leishmania infantum = test: Antileishmanial activity against Leishmania infantum MHOM/MA(BE)/67 amastigotes in mouse peritoneal macrophages; assay type: functional, organism-based
Summary of the method: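 Amastigotes from serially passaged Syrian hamster infection; macrophages elicited by intraperitoneal 2% starch, harvested 24-48 h later. 5-day incubation; Giemsa-stained microscopic count; % reduction of parasite burden vs control, IC50 determined.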

Trypanosoma cruzi [3] = test: Antitrypanosomal activity against Trypanosoma cruzi trypomastigotes assessed as immobilized trypomastigotes after 48 hrs; assay type: functional
[4] = Cytotoxicity in Leishmania infantum MHOM/MA(BE)/67 amastigotes infected mouse peritoneal macrophages; assay type: cell-based; details: macrophage

Row | IC50 [1] [µM] | IC50 (Trypanosoma cruzi [2]) [µM] | IC50 (Plasmodium falciparum) [µM] | IC50 (Leishmania infantum) [µM] | Structure (SMILES) | IC50 (MRC5) [µM] | MC100 (Trypanosoma cruzi [3]) [µM] | Activity [4]
1 | 0.87 | 7 | 10 | 27 | CC(C)=CCc1cc(O)c2c(=O)c3cccc(O)c3oc2c1O | > 32 | – | –
2 | 5 | 8 | 52 | > 64 | CC(C)=CCCC1(C)C=Cc2c(cc(O)c3c(=O)c4cccc(O)c4oc23)O1 (stereo not drawn) | > 64 | – | –
3 | – | – | – | – | C=CC(C)(C)c1cc(O)c2oc3c4c(ccc3c(=O)c2c1O)C=CC(C)(C)O4 | – | 8 | –
4 | 2 | 5.7 | 59 | > 64 | CC(C)=CCC/C(C)=C/Cc1c(O)cc(O)c2c(=O)c3cccc(O)c3oc12 | > 64 | – | –
5 | 28.3 | 34.7 | 6 | > 64 | COc1ccc([C@@H]2CC(=O)c3c(O)cc(O)c([C@@H]4C(=O)c5c(O)cc(O)cc5O[C@H]4c4ccc(O)cc4)c3O2)cc1 | 38 | – | –
6 | 0.4 | 4 | 6.7 | 32 | CC1=C[C@H](c2cc(O)c3c(=O)c4cccc(O)c4oc3c2O)[C@](C)(/C=C/c2cc(O)c3c(=O)c4cccc(O)c4oc3c2O)CC1 [GARCILIVIN A] | 2 | – | Toxic
7 | 7.7 | 39.2 | > 64 | > 64 | CC1=C[C@@H](c2cc(O)c3c(=O)c4cccc(O)c4oc3c2O)[C@](C)(/C=C/c2cc(O)c3c(=O)c4cccc(O)c4oc3c2O)CC1 [GARCIVILIN C] | 52.3 | – | –
8 | – | – | – | – | O=C1c2c(O)cc(O)cc2O[C@H](c2ccc(O)cc2)[C@H]1c1c(O)cc(O)c2c(=O)cc(-c3ccc(O)c(O)c3)oc12 [MORELLOFLAVONE] | > 64 | – | –
